GalR3 antagonist: antagonists of human GalR3. O60755. HEK293 GalR3-CNG cAMP membrane potential fluorescence; galR3 body fused to GalR1 C-terminus. inhibition, % at 3 µM. 360,000 tested, 0.44% active. AID 651719;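 active means inhibition above the screen-wide average plus 3 SD, cut at about 13% in these data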;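 further: forskolin and galanin both at EC90 stimulate the cells; cAMP rise reported by CNG channel membrane potential dye signal; 0% = forskolin plus galanin with DMSO and 100% = forskolin alone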
Target sequence (O60755 1-299 limits assumed): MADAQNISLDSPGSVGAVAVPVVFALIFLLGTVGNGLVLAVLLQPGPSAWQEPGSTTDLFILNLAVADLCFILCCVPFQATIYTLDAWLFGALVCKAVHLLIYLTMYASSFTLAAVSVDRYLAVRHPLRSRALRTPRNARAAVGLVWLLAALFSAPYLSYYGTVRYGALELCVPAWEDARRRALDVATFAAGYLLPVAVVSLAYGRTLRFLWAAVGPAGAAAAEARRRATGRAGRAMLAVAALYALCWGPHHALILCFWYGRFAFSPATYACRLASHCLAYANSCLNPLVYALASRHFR
Env fusion inh: HIV envelope-mediated fusion inhibition; inhibition, % at 12.3 µM; 360,000 tested, 1.1% active; HeLa-JRFL Env/CEM21 cell fusion, luciferase;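 active means mean replicate inhibition score of at least 50 and every replicate individually at or above 50; inconclusive means only one of the two criteria met; inactive means mean below 50 and not all replicates reaching 50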;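 further: 0% = plate neutral controls and 100% = maraviroc near 300 nM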
V-ATPase pHluor: regulators of yeast V-ATPase proton transport; S. cerevisiae, pHLuorin cytosolic pH fluorescence; response, % at 10 µM; 350,000 tested, 0.37% active; AID 504577; in the data active means response mostly above about 7.3%, no sharp cut-off; inactive means mostly below about 5.4%; further: actives read high
NR2E3 ag-1: agonists of human nuclear receptor NR2E3; Q9Y5X4; GST-NR2E3/biotin-RetCOR TR-FRET, 1536-well; inhibition of corepressor binding, % at 4.78 µM; 320,000 tested, 0.12% active;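 active means percent inhibition above the cutoff of mean plus 3 SD of all tested compounds, set per screening campaign, cut at about 20% in these data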;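 further: 0% = DMSO wells and 100% = biotin wells as full block of FRET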
Target sequence (Q9Y5X4 whole entry, looked up): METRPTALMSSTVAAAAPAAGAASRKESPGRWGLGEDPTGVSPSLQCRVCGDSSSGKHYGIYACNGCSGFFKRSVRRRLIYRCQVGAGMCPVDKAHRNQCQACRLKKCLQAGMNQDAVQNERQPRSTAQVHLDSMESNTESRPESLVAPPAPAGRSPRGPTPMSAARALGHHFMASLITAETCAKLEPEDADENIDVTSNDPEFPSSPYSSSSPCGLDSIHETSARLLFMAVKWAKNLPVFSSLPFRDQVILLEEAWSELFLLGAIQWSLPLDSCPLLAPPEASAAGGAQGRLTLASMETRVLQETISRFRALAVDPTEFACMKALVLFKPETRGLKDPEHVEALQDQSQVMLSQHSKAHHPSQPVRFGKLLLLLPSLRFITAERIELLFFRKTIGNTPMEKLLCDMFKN
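Material: NR2E3–RetCOR corepressor complex / Amount: 1.35 nM GST-NR2E3 / Medium: Tris pH 7.5 / Compound: single nominal compound dose of 4.8 µM / Incubation: 5 h at 4 °C / Technique: TR-FRET, Eu(K)-anti-GST donor, streptavidin-D2 acceptor, ex 340, em 617/671 nm / Read-out basis: percent loss of FRET ratio relative to control wells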
NR2E3 ag-2: human photoreceptor-specific nuclear receptor agonism | CHO-S Gal4-NCOR/VP16-NR2E3 two-hybrid, luciferase | inhibition of corepressor binding, % at 3.98 µM | 360,000 tested, 0.35% active;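 active means inhibition above the mean of all tested compounds plus 3 SD, cut at about 70% in these data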;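 further: 0% = DMSO with NR2E3 transfected cells and 100% = cells lacking NR2E3 construct; higher means lower luciferase signal from less NR2E3 corepressor binding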
GAA850 FXN act: frataxin GAA850 promoter activation | HEK293 lucGAA850 FXN promoter luciferase reporter, 24 h; percent of 10 µM SAHA response | activation, % at 6 µM | 360,000 tested, 0.56% active;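 active means activation above the average of all compounds screened plus 3 SD, cutoff fixed separately per campaign, cut at about 7.5% in these data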;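 further: 0% = DMSO wells and 100% = 10 µM SAHA wells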
NR2E3 ag confirm: confirmation of human NR2E3 agonists. shares compounds with NR2E3 ag-2. CHO-S mammalian two-hybrid NR2E3-NCOR, luciferase luminescence. inhibition, % at 3.98 µM. 2,300 tested, 51% active. AID 624378;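 active means average inhibition above a cutoff equal to the mean inhibition of all tested compounds plus one SD, cut at about 70% in these data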;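 further: 0% = DMSO in NR2E3 cells and 100% = DMSO in cells lacking NR2E3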
GAL4-VP16 luc: reduces GAL4-VP16 reporter signal in NR2E3 counterscreen. shares compounds with NR2E3 ag-2. CHO-S GAL4-VP16 luciferase reporter, luminescence. inhibition, % at 3.98 µM. 2,300 tested, 29% active. AID 624379;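 active means mean inhibition above a cutoff equal to the average over all tested compounds plus one standard deviation, cut at about 70% in these data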;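 further: luciferase from a UAS reporter driven by GAL4-VP16 transactivation; 0% = DMSO with VP16-transfected cells and 100% = DMSO with cells lacking VP16; higher means less reporter light so more repression of VP16 activity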
An asterisk follows results filed as active; i = inactive; ? = inconclusive; . = not tested or not shown; [ ] = dose if it differs, or a comment. A selection: hits, their analogues and other compounds. The true share with any hit is near 2.2%.

SMILES	GalR3 antagonist	Env fusion inh	V-ATPase pHluor	NR2E3 ag-1	NR2E3 ag-2	GAA850 FXN act	NR2E3 ag confirm	GAL4-VP16 luc
C[C@@H]1CN([C@@H](C)CO)C(=O)c2cc(C#CC3CCCC3)cnc2O[C@@H]1CN(C)Cc1ccncc1	.	-9[16.7 µM]	.	.	.	.	.	.
Cc1ccc(S(=O)(=O)N2CC3(O)CN(C(=O)OC(C)C)N(C(=O)OC(C)C)CC3(OC(=O)Nc3cccs3)C2)cc1 (stereo not given)	-8	-53	1	.	-19	-8	.	.
O=C(NCCN1CCOCC1)c1cccc(S(=O)(=O)N2CCCCC2)c1	0	15	-1	1	3	0	.	.
CC(=O)c1cn(CC(=O)Nc2ccc(C)cc2C)c2ccccc12	2	.	-3	4	54	-5	77*	49
CCC1Sc2ccc(S(=O)(=O)Nc3ccc(OC)cc3)cc2NC1=O (stereo not given)	-7	-4	5	4	60	1	45	52
O=C1c2ccccc2C(=O)N1C1CCN(Cc2cccc(OCCO)c2)CC1	.	-8[16.7 µM]	.	.	.	.	.	.
c1ccc2[nH]c(CSc3nnc(-c4ccncc4)o3)nc2c1	-1	.	3	0	70*	-6	-30	10
C[C@@H]1CCCCO[C@@H](CN(C)C(=O)Nc2ccc3c(c2)OCO3)[C@@H](C)CN([C@H](C)CO)C(=O)c2cc(NC(=O)CCCN(C)C)ccc2O1	.	21[16.7 µM]	.	.	.	.	.	.
C[C@@H]1CCCCO[C@@H](CN(C)S(=O)(=O)c2ccc(Cl)cc2)[C@@H](C)CN([C@@H](C)CO)C(=O)c2cc(NC(=O)NC3CCCCC3)ccc2O1	.	-11[16.7 µM]	.	.	.	.	.	.
C[C@@H](NC(=O)C[C@H]1C=C[C@H](NC(=O)C2CCOCC2)[C@@H](CO)O1)c1ccccc1	.	8[16.7 µM]	.	.	.	.	.	.
CC[C@@]1(O)C(=O)OCc2c1cc1n(c2=O)Cc2cc3c(N)cccc3nc2-1	-6	68*	-7	-7	82*	-12	88*	41
CC(C)NC(=O)N[C@@H]1CC[C@@H](CC(=O)NCCCN(C)C)O[C@H]1CO	.	1[16.7 µM]	.	.	.	.	.	.
O=C(c1ccc(S(=O)(=O)N2CCCCCC2)cc1)N1CCN(Cc2ccccc2)CC1	-6	-15	4	1	14	0	.	.
CC1OC2CC(=O)OC2C2=C1C(=O)c1c(O)cccc1C2=O (stereo not given)	-10	.	.	.	101*	-17	98*	98*
COc1ccccc1C(=O)Nc1nc2ccc(S(C)(=O)=O)cc2s1	-7	-109	-4	0	-49	0	.	.
COc1ccccc1CNC(=O)C[C@H]1C[C@H]2c3cc(NS(C)(=O)=O)ccc3O[C@H]2[C@@H](CO)O1	.	6[16.7 µM]	.	.	.	.	.	.
C[C@@H]1CN([C@H](C)CO)C(=O)c2cc(NS(=O)(=O)c3cccs3)ccc2O[C@@H](C)CCCCO[C@@H]1CN(C)S(=O)(=O)c1ccc(F)cc1	.	-14[16.7 µM]	.	.	.	.	.	.
CCCNC(=O)C[C@@H]1CC[C@@H]2[C@H](COc3ccc(NC(=O)c4cc(C)on4)cc3C(=O)N2C)O1	.	8[16.7 µM]	.	.	.	.	.	.
Cc1ccc(C2C(C#N)=C(N)Oc3cc4c(cc32)OCO4)cc1 (stereo not given)	1	-35	-4	-2	-5	-2	.	.
CCOc1ccc(Nc2cc(C)nc(-n3nc(C)cc3C)n2)cc1	3	-207	-3	-2	84*	6	28	32
C[C@@H]1CN([C@@H](C)CO)C(=O)Cc2cc(NC(=O)c3ccncc3)ccc2O[C@H]1CN(C)Cc1ccccc1	.	25[16.7 µM]	.	.	.	.	.	.
CCOC(=O)C1=C[C@@H](C2CCCCC2)N(S(=O)(=O)c2ccc([N+](=O)[O-])cc2)[C@H]1c1ccccc1	1	16	.	.	74*	.	52	43
COc1ccc(C)cc1NC(=O)CSc1nc2scc(C)c2c(=O)[nH]1	-3	4	1	0	84*	1	44	23
O=C(NCc1ccc(F)cc1)C(Cc1ccccc1)NS(=O)(=O)c1cccs1 (stereo not given)	0	10	1	4	-2	0	.	.
CCOC(=O)C1CCN(C(=O)c2oc3ccc(S(=O)(=O)N4CC(C)CC(C)C4)cc3c2C)CC1 (stereo not given)	-3	-8	1	-1	-16	0	.	.
SMILES	GalR3 antagonist	Env fusion inh	V-ATPase pHluor	NR2E3 ag-1	NR2E3 ag-2	GAA850 FXN act	NR2E3 ag confirm	GAL4-VP16 luc
C[C@@H]1CCCCO[C@@H](CN(C)C(=O)C2CCCCC2)[C@@H](C)CN([C@H](C)CO)C(=O)c2cc(NC(=O)CCCN(C)C)ccc2O1	.	-16[16.7 µM]	.	.	.	.	.	.
COc1ccc(S(=O)(=O)Nc2ccc(Cc3ccncc3)cc2)cc1OC	-9	14	-1	1	61	0	72*	67
c1ccc(-c2csc3ncnc(NCC4COc5ccccc5O4)c23)cc1 (stereo not given)	88*	51	0	2	91*	-6	98*	89*
C[C@@H]1CN([C@@H](C)CO)C(=O)c2cc(C#CC3(O)CCCC3)cnc2O[C@H]1CN(C)C(=O)CC1CC1	.	9[16.7 µM]	.	.	.	.	.	.
Cc1ccc(N=c2c([N+](=O)[O-])nn(-c3ccc4c(c3)OCCO4)n2O)cc1F	1	24	-2	1	82*	-11	63	49
COCCCNC(=O)[C@@]1(CCS(=O)(=O)c2ccccc2)COC(c2ccc(OCCCO)cc2)=N1	.	0[16.7 µM]	.	.	.	.	.	.
COc1ccc(NS(=O)(=O)c2ccc(-n3nnc4ccccc43)c([N+](=O)[O-])c2)cc1	-4	.	0	-1	54	0	45	45
CC1=C/C(=N\NC(=S)Nc2cccnc2)CC(C)(C)C1	4	1	1	.	80*	3	-25	1
COc1ccc2cc(S(=O)(=O)NCc3cccnc3)ccc2c1	-6	-5	1	4	57	-2	26	38
COc1ccc(-c2cc(-c3ccc(C)cc3)n[nH]2)c(O)c1	-11	-94	1	0	-162	7	.	.
OCC1OC(n2ccc3c(NO)ncnc32)C(O)C1O (stereo not given)	-5	91*	-4	.	102*	-15	99*	93*
COCCCNC(=S)N/N=C/c1ccccc1O	-6	-70	-1	3	74*	3	-37	-11
Cc1ccc(S(=O)(=O)N(C)C[C@@H]2OCCCC[C@@H](C)Oc3ccc(NC(=O)c4ccccc4)cc3C(=O)N([C@@H](C)CO)C[C@H]2C)cc1	.	-8[16.7 µM]	.	.	.	.	.	.
CC(=O)N1c2ccc(S(=O)(=O)N3CCCC3C(=O)Nc3cccc(F)c3)cc2CC1C (stereo not given)	4	2	-1	-2	-2	-1	.	.
CC1CN(S(=O)(=O)c2cc(C(=O)NCc3ccncc3)ccc2Cl)CC(C)O1 (stereo not given)	-2	.	0	-9	-6	0	.	.
N#CC(C(=S)Nc1ccccc1)c1nc2ccccc2[nH]1 (stereo not given)	-2	5	-3	3	78*	2	-12	-15
CC1(C(=O)Nc2ccc3c(c2)OCO3)CCN1C(=O)Cc1ccc(-c2ccccc2)cc1 (stereo not given)	-9	30	.	.	94*	-2	97*	84*
